In paper PMC9662946 (Clinical Cancer Research, 2022):
Entries after “also recorded” stand apart in the source; their conditions may differ.

Tests used:
[1] = tested on: patients with advanced solid tumors; test: Phase I safety and tolerability: AEs, SAEs, DLTs; type: in vivo, human
[2] = Plasma pharmacokinetics of AZD8186 and metabolite M1; type: in vivo, human; settings: for Effect of the combination partner on the PK of AZD8186 (Cmax, AUC): drug–drug interaction analysis versus AZD8186 monotherapy
[3] = tested on: pAKT (S473), pAKT (T308), pGSK3β; test: PD biomarkers of PI3Kβ inhibition in platelet-rich plasma; type: in vivo, human; settings: pooled 60-mg and 120-mg BID monotherapy cohorts
pAKT (S473) and pPRAS40 = test: IHC of paired tumor biopsies; type: in vivo, human; settings: six patients, 120-mg BID monotherapy dose expansion
Procedure, shortened: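 Paired fresh biopsies from patients with PTEN-deficient/mutated mCRPC or TNBC, taken at screening and in week 2 after ≥3 consecutive dosing days (preferably 2–4 h post-dose; days 11 or 12 on 5:2, days 11–14 continuous). IHC for pAKT (S473) and pPRAS40 on three non-consecutive sections. Digital image analysis scored membranous pAKT and cytosolic pPRAS40 intensity as H-scores, with percent change from baseline.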

advanced solid tumors = test: Tumor response by RECIST 1.1; type: in vivo, human
Procedure, shortened: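 Imaging at baseline and every 6 weeks (every 12 weeks for mCRPC) until discontinuation or consent withdrawal. Patients with measurable disease were classed as complete response, partial response, stable disease or progressive disease under RECIST 1.1. Results were summarised descriptively, with percent change from baseline in target lesions.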

PI3Kβ = settings: cited from earlier work
[4] = non-prostate cancer, dose finding
[5] = combined with AZD8186, dose expansion
[6] = combined with AZD8186, dose finding

C[C@@H](Nc1cc(F)cc(F)c1)c1cc(C(=O)N(C)C)cc2c(=O)cc(N3CCOCC3)oc12 [AZD8186, (R)-8-(1-(3,5-difluorophenylamino)ethyl)-N,N-dimethyl-2-morpholino-4-oxo-4H-chromene-6-carboxamide]
Any AE ([1]; dose expansion): 19 (95.0) n (%)
Any AE causally related to AZD8186 only ([1]; dose expansion): 11 (55.0) n (%)
Any AE leading to discontinuation of AZD8186 ([1]; dose expansion): 1 (5.0) n (%)
Any AE leading to dose modification of AZD8186 ([1]; dose expansion): 0 n (%)
Any SAE (including deaths) ([1]; dose expansion): 4 (20.0) n (%)
Any SAE (including deaths), causally related to AZD8186 only ([1]; dose expansion): 2 (10.0) n (%)
Any SAE causing discontinuation of AZD8186 ([1]; dose expansion): 0 n (%)
Any SAE causing discontinuation of AZD8186, causally related to AZD8186 only ([1]; dose expansion): 0 n (%)
Any grade ≥3 AE ([1]; dose expansion): 8 (40.0) n (%)
Any grade ≥3 AE causally related to AZD8186 only ([1]; dose expansion): 3 (15.0) n (%)
Death ([1]; dose expansion): 0 n (%)
Death causally related to AZD8186 only ([1]; dose expansion): 0 n (%)
Dose interruption of AZD8186, patients ([1]; dose expansion): 35.0%
Dose reduction of AZD8186, patients ([1]; dose expansion): No dose reductions
Anemia, grade ≥3 causally related AE, patients ([1]; dose finding): 4.8%
Any AE ([1]; dose finding): 63 (100.0) n (%)
Any AE causally related to AZD8186 only ([1]; dose finding): 55 (87.3) n (%)
Any AE leading to discontinuation of AZD8186 ([1]; dose finding): 11 (17.5) n (%)
Any AE leading to dose modification of AZD8186 ([1]; dose finding): 10 (15.9) n (%)
Any SAE (including deaths) ([1]; dose finding): 23 (36.5) n (%)
Any SAE (including deaths), causally related to AZD8186 only ([1]; dose finding): 10 (15.9) n (%)
Any SAE causing discontinuation of AZD8186 ([1]; dose finding): 6 (9.5) n (%)
Any SAE causing discontinuation of AZD8186, causally related to AZD8186 only ([1]; dose finding): 5 (7.9) n (%)
Any grade ≥3 AE ([1]; dose finding): 39 (61.9) n (%)
Any grade ≥3 AE causally related to AZD8186 only ([1]; dose finding): 20 (31.7) n (%)
Aspartate aminotransferase increase, grade ≥3 causally related AE, patients ([1]; dose finding): 4.8%
Colitis, grade ≥3 causally related AE, patients ([1]; dose finding): 4.8%
Death ([1]; dose finding): 0 n (%)
Death causally related to AZD8186 only ([1]; dose finding): 0 n (%)
Diarrhea, AE causally related to AZD8186, patients ([1]; dose finding): 41.3%
Fatigue, AE causally related to AZD8186, patients ([1]; dose finding): 22.2%
Hypophosphatemia, grade ≥3 causally related AE, patients ([1]; dose finding): 4.8%
Maculo-papular rash, grade ≥3 causally related AE, patients ([1]; dose finding): 4.8%
Nausea, AE causally related to AZD8186, patients ([1]; dose finding): 27.0%
Vomiting, AE causally related to AZD8186, patients ([1]; dose finding): 23.8%
Dose interruption of AZD8186, patients ([1]; dose finding, whole arm): 49.2%
Dose interruption of AZD8186 related to AEs, patients ([1]; dose finding, whole arm): 38.1%
Dose reduction of AZD8186, patients ([1]; dose finding, whole arm): 17.5%
Tolerability ([1]; monotherapy dose expansion, 60-mg BID (5:2) and 120-mg BID (continuous)): well tolerated
Patients who experienced a DLT ([1]; monotherapy dose finding, 53 evaluable for DLTs): 7.5%
half-life ([2]; human, plasma, oral, terminal elimination half-life, overall range, after a single dose): 1.4 to 13.8 h
Effect on the PK of abiraterone acetate ([2]; in vivo): little effect
Cmax and AUC versus dose ([2]; single- and multiple-dose administration): dose proportional; also recorded: increased with dose
pAKT (S473), pAKT (T308), and pGSK3β in platelet-rich plasma [3]: Substantial reductions
Patients with substantial reduction in pAKT (S473) membrane fraction (pAKT (S473) and pPRAS40): all six patients
Patients with substantial reduction in pPRAS40 (pAKT (S473) and pPRAS40): five of the six patients
Duration of RECIST 1.1 partial response (advanced solid tumors; dose finding): 372 days
RECIST 1.1 best objective response stable disease, patients (advanced solid tumors; [4]): 38.9%
RECIST 1.1 disease progression, patients (advanced solid tumors; [4]): 55.6%
RECIST 1.1 confirmed partial response, patients (advanced solid tumors; non-prostate cancer, dose finding (120-mg BID; 2:5)): 5.6%
RECIST 1.1 disease progression, patients (advanced solid tumors; prostate cancer, dose expansion): 25.0%
RECIST 1.1 best objective response stable disease, patients (advanced solid tumors; prostate cancer, dose finding): 37.5%
RECIST 1.1 disease progression, patients (advanced solid tumors; prostate cancer, dose finding): 62.5%
IC50 (PI3Kβ): 4 nM

CC(=O)O[C@H]1CC[C@@]2(C)C(=CC[C@@H]3[C@@H]2CC[C@]2(C)C(c4cccnc4)=CC[C@@H]32)C1 [Abiraterone acetate, abiraterone acetate, reference compound]
Dose interruption of the combination partner, patients [1, 5]: 72.2%
Dose reduction of the combination partner, patients [1, 5]: 33.3%
Dose interruption of the combination partner, patients [1, 6]: 56.3%
Dose reduction of the combination partner, patients [1, 6]: 18.8%
Effect of the combination partner on the PK of AZD8186 (Cmax, AUC) [2]: little or no effect

CNC(=O)c1cccc(-c2ccc3c(N4CCOC[C@@H]4C)nc(N4CCOC[C@@H]4C)nc3n2)c1 [Vistusertib, vistusertib, reference compound]
Dose interruption of the combination partner, patients [1, 6]: 60.0%
Dose reduction of the combination partner, patients [1, 6]: 23.3%
Effect of the combination partner on the PK of AZD8186 (Cmax, AUC) [2]: not affected

C[C@]12C=CC(=O)C=C1CC[C@@H]1[C@@H]2C(=O)C[C@@]2(C)[C@H]1CC[C@]2(O)C(=O)CO [prednisone, reference compound]
Dose interruption of the combination partner, patients [1, 5]: 77.8%
Dose reduction of the combination partner, patients [1, 5]: 22.2%
Dose interruption of the combination partner, patients [1, 6]: 56.3%
Dose reduction of the combination partner, patients [1, 6]: 18.8%
